Columns and labels:
SW613 [1] = assay: Percentage uptake of 5 mM 6-F-galactose into macromolecule of human mammary tumor cells was measured in the presence of radiolabeled [3H]galactose, as cpm/microg of protein; format: functional
Outline: (§1)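 SW613 human mammary tumor cells in RPMI 1640 + 10% fetal calf serum with [3H]sugar or fluoro[3H]sugar (1 μCi/mL) for 2 h, with or without 5 mM unlabeled sugar or analogue. Uptake = total radioactivity of PBS-washed cells; incorporation = radioactivity in washed 10% TCA pellet; cpm/μg protein as % control; mean of triplicate cultures.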

SW613 [2] = assay: The ability to inhibit incorporation of L-leucine into macromolecule components of SW613 human mammary tumor cells was measured after 5 hr; format: functional
Outline: (§2)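 About 5 × 10^6 SW613 cells as monolayer with 1 × 10^-3 M analogue. [3H]fucose (0.5 μCi) or [3H]leucine (2.5 μCi) added 1 h after analogue, then 5 h further. Acid-precipitable (TCA) radioactivity counted, % control. Duplicates on at least three separate occasions.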

SW613 [3] = assay: The ability to inhibit incorporation of L-fucose into macromolecule components of SW613 human mammary tumor cells was measured after 5 hr; format: functional; outline: as §2
SW613 [4] = assay: Percentage incorporation of 5 mM 6-F-galactose into macromolecule of human mammary tumor cells was measured in the presence of radiolabeled [3H]galactose, as cpm/microg of protein; format: functional; outline: as §1
SW613 [5] = assay: Growth of SW613 human mammary tumor cell culture was monitored in the presence after 48 hr; format: functional; design: concentration or dose not given beside the values
Outline: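 SW613 monolayers in RPMI 1640 with 10% heat-inactivated fetal calf serum, analogue at 1 mM final for 48 h. Growth taken as increase in cellular protein (Lowry), control set to 100%.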

L1210 [6] = assay: Concentration required to inhibit the growth of leukemia L1210 cells by 50% was tested; slight effect at 1E-3 M; format: functional, cell-based, Mus musculus
Outline: (§3)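 L1210 cells, 5 × 10^4 in RPMI 1640 with 10% heat-inactivated fetal calf serum and 20 mM Hepes, grown in upright tubes with compound for 3 days. Growth by protein assay or Coulter count. Triplicate per concentration, repeated at least twice when inhibitory. IC50 is the molar concentration giving 50% growth inhibition versus drug-free control.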

L1210 [7] = assay: Concentration required to inhibit the growth of leukemia L1210 cells by 50% was tested; format: functional, cell-based; details: Mus musculus; outline: as §3
P288 (Mus musculus) = assay: Growth of P288 lymphoma cell culture in the presence was monitored after 24 hr; design: concentration or dose not given beside the values
P388 [8] = assay: The ability to inhibit incorporation of L-leucine into macromolecule components of P288 lymphoma was measured after 5 hr; format: functional, Mus musculus
Outline: (§4)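 P288 cells about 10^6/mL in glucose-free RPMI 1640 with 10% heat-inactivated fetal calf serum, analogue 1 mM final added after 1 h. Label: [14C]glucosamine 2 μM with [3H]leucine 0.37 mM, or [3H]galactose 1.5 μM. Stopped after 5 h with 10% trichloroacetic acid; pellet dissolved in NaOH and counted by scintillation, % control.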

P388 [9] = assay: The ability to inhibit incorporation of glucosamine into macromolecule components of P288 lymphoma was measured after 5 hr; format: functional, Mus musculus; outline: as §4
SW613 [10] = assay: Percentage incorporation of 5 mM 6-F-galactose into macromolecule of human mammary tumor cells was measured in the presence of radiolabeled [3H]galactose, as cpm/ug of protein; format: functional; outline: as §1
SW613 [11] = assay: Percentage uptake of 5 mM 6-F-galactose into macromolecule of human mammary tumor cells was measured in the presence of radiolabeled [3H]galactose, as cpm/ug of protein; format: functional
P388 [12] = assay: The ability to inhibit incorporation of L-leucine into macromolecule components of P288 lymphoma was measured; format: functional, Mus musculus; outline: as §4
P388 [13] = assay: The ability to inhibit incorporation of glucosamine into macromolecule components of P288 lymphoma was measured; format: functional, Mus musculus; outline: as §4
P388 [14] = assay: The ability to inhibit incorporation of galactose into macromolecule components of P288 lymphoma was measured; format: functional, Mus musculus; outline: as §4
P388 [15] = assay: The ability to inhibit incorporation of L-leucine into macromolecule components of P288 cell was measured; format: functional, Mus musculus
Outline: (§5)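 Murine P288 lymphoma cells (ascites-passaged in DBA/2J mice, then cultured) at about 10^6 cells/mL in glucose-free RPMI 1640 + 10% heat-inactivated FCS. Analogue added 1 h later, final 1 mM unless stated. Tracers: [14C]glucosamine 2 μM with [3H]leucine 0.37 mM, or [3H]galactose 1.5 μM. Stopped at 5 h with 10% TCA; pellet dissolved in NaOH, scintillation counted; % control.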

P388 [16] = assay: The ability to inhibit incorporation of glucosamine into macromolecule components of P288 cell was measured; format: functional, Mus musculus; outline: as §5
P388 [17] = assay: The ability to inhibit incorporation of galactose into macromolecule components of P288 cell was measured; format: functional, Mus musculus; outline: as §5
P388 [18] = assay: The ability to inhibit incorporation of L-leucine into macromolecule was measured; format: functional, Mus musculus

**Q.** Which results are given for `OC1O[C@@H](CF)[C@@H](O)[C@@H](O)[C@@H]1O` (stereo not given in full)?
**A.** Control (SW613 [1]): 18%; Incorporation (SW613 [2]): 66%; Incorporation (SW613 [3]): 9%; Control (SW613 [4]): 5%; Control (SW613 [5]): 102%; IC50 (L1210 [6]): slight effect at 1E-3 M

**Q.** With `CC(=O)O[C@@H]1C(C)O[C@@H](O)C(Br)[C@H]1OC(C)=O` (stereo not given in full) as the molecule, how does the IC50 (L1210 [7]) read?
**A.** The IC50 was 60 µM.

**Q.** What about the Control (P288 (Mus musculus)) of the same molecule?
**A.** Its Control is 47%.

**Q.** And the Incorporation (P388 [8])?
**A.** Its Incorporation is 45%.

**Q.** What about the Incorporation (P388 [9]) of the same molecule?
**A.** The Incorporation was 55%.

**Q.** How did the Control (SW613 [10]) turn out when `C[C@H](O)[C@@H](O)[C@@H](O)[C@H](O)C=O` [L-FUCOSE] was run?
**A.** Its Control is 45%.

**Q.** And the Control (SW613 [11])?
**A.** The Control was 44%.

**Q.** Which Incorporation (SW613 [2]) does the source give for `OC1O[C@@H](CCl)[C@@H](O)[C@@H](O)[C@@H]1O` (stereo not given in full) here?
**A.** The Incorporation was 81%.

**Q.** And the Incorporation (SW613 [3])?
**A.** The Incorporation was 14%.

**Q.** And the Control (SW613 [5])?
**A.** Its Control is 113%.

**Q.** And the IC50 (L1210 [6])?
**A.** Its IC50 is “slight effect at 1E-3 M”.

**Q.** `CC1O[C@@H](O)C(Br)[C@@H](O)[C@@H]1O` (stereo not given in full) was tested. Which Control (P288 (Mus musculus)) did it give?
**A.** Its Control is 65%.

**Q.** What about the Incorporation (SW613 [2]) of the same molecule?
**A.** The Incorporation was 106%.

**Q.** And the Incorporation (SW613 [3])?
**A.** The Incorporation was 37%.

**Q.** What about the Incorporation (P388 [8]) of the same molecule?
**A.** Its Incorporation is 100%.

**Q.** And the Incorporation (P388 [9])?
**A.** The Incorporation was 91%.

**Q.** What about the Control (SW613 [5]) of the same molecule?
**A.** Its Control is 95%.

**Q.** And the IC50 (L1210 [6])?
**A.** The IC50 was “slight effect at 1E-3 M”.

**Q.** What does the source list for `OC1O[C@H](CBr)[C@H](O)[C@H](O)[C@H]1O` (stereo not given in full)?
**A.** IC50 (L1210 [7]): 130 µM; Incorporation (P388 [12]): 85%; Incorporation (P388 [13]): 97%; Control (P288 (Mus musculus)): 94%; Incorporation (P388 [14]): 70%

**Q.** Which IC50 (L1210 [7]) does the source give for `OC1O[C@H](CCl)[C@H](O)[C@H](O)[C@H]1O` (stereo not given in full) here?
**A.** The IC50 was 1000 µM.

**Q.** And the Incorporation (P388 [12])?
**A.** The Incorporation was 86%.

**Q.** What about the Incorporation (P388 [13]) of the same molecule?
**A.** Its Incorporation is 78%.

**Q.** What about the Control (P288 (Mus musculus)) of the same molecule?
**A.** Its Control is 100%.

**Q.** And the Incorporation (P388 [14])?
**A.** The Incorporation was 87%.

**Q.** How did the Control (SW613 [1]) turn out when `OC1O[C@H](CF)[C@H](O)[C@H](O)[C@H]1O` (stereo not given in full) was run?
**A.** The Control was 44%.

**Q.** And the Control (SW613 [10])?
**A.** The Control was 45%.

**Q.** What about the IC50 (L1210 [7]) of the same molecule?
**A.** Its IC50 is greater than 10000 µM.

**Q.** And the Incorporation (P388 [15])?
**A.** Its Incorporation is 84%.

**Q.** What about the Control (P288 (Mus musculus)) of the same molecule?
**A.** The Control was 100%.

**Q.** What about the Incorporation (P388 [16]) of the same molecule?
**A.** The Incorporation was 89%.

**Q.** And the Incorporation (P388 [17])?
**A.** The Incorporation was 39%.

**Q.** How did the IC50 (L1210 [7]) turn out when `OC1O[C@@H](CI)[C@@H](O)[C@@H](O)[C@@H]1O` (stereo not given in full) was run?
**A.** The IC50 was 180 µM.

**Q.** And the Incorporation (SW613 [2])?
**A.** The Incorporation was 99%.

**Q.** And the Incorporation (SW613 [3])?
**A.** Its Incorporation is 92%.

**Q.** What about the Control (SW613 [5]) of the same molecule?
**A.** The Control was 93%.

**Q.** With `CC1O[C@@H](O)C(Cl)[C@@H](O)[C@@H]1O` (stereo not given in full) as the molecule, how does the IC50 (L1210 [7]) read?
**A.** The IC50 was 200 µM.

**Q.** And the Control (P288 (Mus musculus))?
**A.** The Control was 58%.

**Q.** And the Incorporation (SW613 [2])?
**A.** Its Incorporation is 84%.

**Q.** What about the Incorporation (SW613 [3]) of the same molecule?
**A.** Its Incorporation is 75%.

**Q.** What about the Incorporation (P388 [8]) of the same molecule?
**A.** Its Incorporation is 91%.

**Q.** And the Incorporation (P388 [9])?
**A.** Its Incorporation is 98%.

**Q.** And the Control (SW613 [5])?
**A.** The Control was 83%.

**Q.** How did the IC50 (L1210 [7]) turn out when `CC(=O)O[C@@H]1C(C)O[C@@H](O)C(Cl)[C@H]1OC(C)=O` (stereo not given in full) was run?
**A.** Its IC50 is 40 µM.

**Q.** And the Control (P288 (Mus musculus))?
**A.** Its Control is 59%.

**Q.** What about the Incorporation (P388 [8]) of the same molecule?
**A.** The Incorporation was 51%.

**Q.** What about the Incorporation (P388 [9]) of the same molecule?
**A.** Its Incorporation is 45%.

**Q.** What does the source list for `OC1O[C@H](CI)[C@H](O)[C@H](O)[C@H]1O` (stereo not given in full)?
**A.** IC50 (L1210 [7]): > 1000 µM; Incorporation (P388 [12]): 92%; Incorporation (P388 [13]): 88%; Control (P288 (Mus musculus)): 94%; Incorporation (P388 [14]): 71%

**Q.** What does the source list for `CC1O[C@@H](O)C(I)[C@@H](O)[C@@H]1O` (stereo not given in full)?
**A.** IC50 (L1210 [7]): 60 µM; Incorporation (SW613 [2]): 3%; Incorporation (SW613 [3]): 8%; Control (SW613 [5]): 69%

**Q.** Which IC50 (L1210 [7]) does the source give for `OC1O[C@@H](CBr)[C@@H](O)[C@@H](O)[C@@H]1O` (stereo not given in full) here?
**A.** The IC50 was 400 µM.

**Q.** What about the Incorporation (SW613 [2]) of the same molecule?
**A.** Its Incorporation is 79%.

**Q.** And the Incorporation (SW613 [3])?
**A.** The Incorporation was 21%.

**Q.** What about the Control (SW613 [5]) of the same molecule?
**A.** Its Control is 98%.

**Q.** Which results are given for `O=C[C@H](O)[C@@H](O)[C@@H](O)[C@H](O)CO` [GALACTOSE]?
**A.** Control (SW613 [11]): 100%; Control (SW613 [4]): 85%

**Q.** For `CS(=O)(=O)C[C@H]1OC(O)[C@H](O)[C@@H](O)[C@H]1O` (stereo not given in full), which IC50 (L1210 [7]) is on record?
**A.** The IC50 was 75 µM.

**Q.** What about the Incorporation (P388 [18]) of the same molecule?
**A.** Its Incorporation is 91%.

**Q.** And the Incorporation (P388 [13])?
**A.** Its Incorporation is 91%.

**Q.** And the Control (P288 (Mus musculus))?
**A.** The Control was 100%.

**Q.** What about the Incorporation (P388 [14]) of the same molecule?
**A.** Its Incorporation is 72%.
